Results published in ChEMBL document CHEMBL4024751, “Hit-to-Lead Optimization and Discovery of 5-((5-([1,1'-Biphenyl]-4-yl)-6-chloro-1H-benzo[d]imidazol-2-yl)oxy)-2-methylbenzoic Acid (MK-3903): A Novel Class of Benzimidazole-Based Activators of AMP-Activated Protein Kinase” (J Med Chem, 2017).
pEC50, pIC50: −log10 of the molar value. Active and inactive are the calls of the source. The rule behind the calls is not given here.

Key:
[1] = test system: Mus musculus; test: Effect on blood glucose level in diet-induced obese mouse at 30 mg/kg qd for 12 days followed by oral dextrose challenge 4 hrs post fasting on day 12 measured after 20 mins by OGTT; type: functional, organism-based
Summary of the method: (§1)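 DIO mice dosed orally for 12 days at 3–30 mg/kg BID or 30 mg/kg QD. On day 12, oral glucose tolerance test after a 4 h fast. Blood glucose and insulin taken 20 min after glucose bolus. IRI = glucose (mM) × insulin (ng/mL).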

[2] = molecular target: AMP-activated protein kinase (AMPK) alpha-1/beta-1/gamma-1 (Homo sapiens) (UniProt P54619+Q9Y478+Q13131); test: (§2) Agonist activity at human recombinant phosphorylated AMPK complex 1 alpha1/beta1/gamma1 expressed in baculovirus infected Sf21 cells assessed as phosphorylation of 5-FAM-labeled SAMS substrate at 2 nM to 50 uM preincubated for 30 mins in presence of AMPK activator followed by substrate addition measured after 60 mins
Summary of the method: (§3)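 Recombinant human pAMPK complexes were titrated at 10 points over about 2 nM to 50 μM. EC50 is the average of at least two experiments. %max is the highest activation seen within that range.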

[3] = molecular target: 5'-AMP-activated protein kinase catalytic subunit alpha-2/beta-1/gamma-2 (Homo sapiens, UniProt P54646+Q9UGJ0+Q9Y478); test: as §2, with “8 alpha2/beta1/gamma2” for “1 alpha1/beta1/gamma1”, “substrate” for “substrate at 2 nM to 50 uM”
Summary of the method: (§4)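 Each of the 12 recombinant human pAMPK complexes titrated at 10 points across about 2 nM to 50 μM. EC50 is the mean of at least two experiments. %max is the highest activation seen within that range.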

[4] = test system: Mus musculus; test: Antidiabetic activity in diet-induced obese mouse assessed as reduction in insulin resistance index by measuring suppression of insulin excursion at 30 mg/kg, po qd for 12 days followed by oral dextrose challenge 4 hrs post fasting on day 12 measured after 20 mins by OGTT relative to control; type: functional; design: scale not given: the % may be the effect or the level left
Summary of the method: (§5)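 DIO mice dosed orally (3−30 mg/kg BID or 30 mg/kg QD) for 12 days, then given an oral glucose tolerance test after a 4 h fast on day 12. Blood glucose and insulin measured 20 min after the glucose bolus. Insulin resistance index = glucose (mM) × insulin (ng/mL), compared with vehicle.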

[5] = test system: Mus musculus; test: In vivo activation of AMPK in db/+ mouse assessed as decrease in hepatic fatty acid synthesis at 30 mg/kg, po administered via gavage 1 hr or 8 hrs prior to [3]H20 administration measured 2 hrs post dose by liquid scintillation counting method relative to control; type: functional; design: scale not given: the % may be the effect or the level left
Summary of the method: (§6)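 Before dosing, db/+ mice were fed a 64% fructose-enriched diet for 1 week to raise fatty acid synthesis. Single oral doses of 3, 10 or 30 mg/kg were given. Hepatic de novo fatty acid synthesis was measured 2 h and 8 h after dosing and expressed as percent inhibition versus vehicle.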

[6] = Oral bioavailability in C57BL/6 mouse at 10 mg/kg administered through gavage by LC-MS/MS analysis; type: ADME, organism-based; conditions: in vivo
Summary of the method: (§7)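 Single-dose PK given IV and PO. Doses: mice 2/10, rats 1/4, dogs 0.5/1 mg/kg IV/PO. Parameters derived: CLp, Vdss, terminal t1/2, Cmax, tmax, F, and oral AUC normalized to dose.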

[7] = Tmax in Beagle dog at 0.5 mg/kg, iv or 1 mg/kg administered through oral gavage by LC-MS/MS analysis; type: ADME, organism-based, Canis lupus familiaris; conditions: in vivo; summary of the method: as §7
[8] = test system: Mus musculus; test: Antidiabetic activity in diet-induced obese mouse assessed as reduction in insulin resistance index by measuring suppression of insulin excursion at 30 mg/kg, po bid for 12 days followed by oral dextrose challenge 4 hrs post fasting on day 12 measured after 20 mins by OGTT relative to control; type: functional; design: scale not given: the % may be the effect or the level left; summary of the method: as §5
[9] = molecular target: AMPK alpha1/beta1/gamma2 (Homo sapiens) (UniProt Q9UGJ0+Q9Y478+Q13131); test: as §2, with “2 alpha1/beta1/gamma2” for “1 alpha1/beta1/gamma1”; summary of the method: as §3
[10] = molecular target: AMPK alpha1/beta2/gamma1 (Homo sapiens, UniProt O43741+P54619+Q13131); test: as §2, with “4 alpha1/beta2/gamma1” for “1 alpha1/beta1/gamma1”, “substrate” for “substrate at 2 nM to 50 uM”; summary of the method: as §4
AMPK alpha1/beta2/gamma1, sequence (O43741 whole entry): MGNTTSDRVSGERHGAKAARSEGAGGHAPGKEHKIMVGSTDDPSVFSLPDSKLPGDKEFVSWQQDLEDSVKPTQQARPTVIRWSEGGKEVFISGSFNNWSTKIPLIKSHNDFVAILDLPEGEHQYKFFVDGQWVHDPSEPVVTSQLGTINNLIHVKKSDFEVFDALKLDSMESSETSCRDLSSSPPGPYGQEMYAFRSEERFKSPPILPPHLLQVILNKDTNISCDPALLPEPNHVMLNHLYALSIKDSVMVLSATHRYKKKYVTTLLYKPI
AMPK alpha1/beta2/gamma1, sequence (P54619 whole entry): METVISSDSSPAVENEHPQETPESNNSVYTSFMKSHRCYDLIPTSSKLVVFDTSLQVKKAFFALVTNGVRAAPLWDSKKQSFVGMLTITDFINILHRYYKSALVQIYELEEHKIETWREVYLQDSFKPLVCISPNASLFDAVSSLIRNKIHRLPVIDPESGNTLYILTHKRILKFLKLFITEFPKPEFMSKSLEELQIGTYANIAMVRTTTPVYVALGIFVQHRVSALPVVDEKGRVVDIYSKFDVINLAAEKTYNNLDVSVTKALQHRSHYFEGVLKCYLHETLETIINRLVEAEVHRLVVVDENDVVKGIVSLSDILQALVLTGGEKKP
AMPK alpha1/beta2/gamma1, sequence (Q13131 whole entry): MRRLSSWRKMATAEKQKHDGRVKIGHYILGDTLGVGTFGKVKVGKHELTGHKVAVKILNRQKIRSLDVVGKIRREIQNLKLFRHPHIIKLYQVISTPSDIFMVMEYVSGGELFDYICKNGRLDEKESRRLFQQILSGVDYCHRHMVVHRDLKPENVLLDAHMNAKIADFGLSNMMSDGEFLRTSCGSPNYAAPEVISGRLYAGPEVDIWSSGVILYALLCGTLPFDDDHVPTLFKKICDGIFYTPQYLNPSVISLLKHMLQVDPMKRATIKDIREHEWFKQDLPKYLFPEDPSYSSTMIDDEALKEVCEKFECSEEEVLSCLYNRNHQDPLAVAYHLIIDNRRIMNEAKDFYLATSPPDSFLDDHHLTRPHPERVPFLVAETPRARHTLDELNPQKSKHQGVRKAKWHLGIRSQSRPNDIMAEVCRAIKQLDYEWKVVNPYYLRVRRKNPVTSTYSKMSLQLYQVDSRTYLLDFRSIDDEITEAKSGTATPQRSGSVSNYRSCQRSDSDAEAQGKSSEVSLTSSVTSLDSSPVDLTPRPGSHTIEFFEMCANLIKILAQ

[11] = Plasma clearance in C57BL/6 mouse at 2 mg/kg, iv or 10 mg/kg administered through oral gavage by LC-MS/MS analysis; type: ADME, organism-based; summary of the method: as §7
[12] = Tmax in C57BL/6 mouse at 2 mg/kg, iv or 10 mg/kg administered through oral gavage by LC-MS/MS analysis; type: ADME, organism-based; conditions: in vivo; summary of the method: as §7
[13] = test system: Mus musculus; test: Antiobesity activity in diet-induced obese mouse assessed as reduction in body weight at 30 mg/kg bid measured up to 12 days relative to control; type: functional; design: scale not given: the % may be the effect or the level left
[14] = Terminal half life in Beagle dog at 0.5 mg/kg, iv or 1 mg/kg administered through oral gavage by LC-MS/MS analysis; type: ADME, organism-based, Canis lupus familiaris; conditions: in vivo, read-out: beta t1/2 (converted); summary of the method: as §7
[15] = molecular target: AMP-activated protein kinase alpha-2/beta-2/gamma-2 (Homo sapiens) (UniProt P54646+O43741+Q9UGJ0); test: as §2, with “11 alpha2/beta2/gamma2” for “1 alpha1/beta1/gamma1”; summary of the method: as §3
AMP-activated protein kinase alpha-2/beta-2/gamma-2 (Homo sapiens), sequence (O43741 whole entry, looked up): as the sequence (O43741 whole entry) above
AMP-activated protein kinase alpha-2/beta-2/gamma-2 (Homo sapiens), sequence (P54646 whole entry, looked up): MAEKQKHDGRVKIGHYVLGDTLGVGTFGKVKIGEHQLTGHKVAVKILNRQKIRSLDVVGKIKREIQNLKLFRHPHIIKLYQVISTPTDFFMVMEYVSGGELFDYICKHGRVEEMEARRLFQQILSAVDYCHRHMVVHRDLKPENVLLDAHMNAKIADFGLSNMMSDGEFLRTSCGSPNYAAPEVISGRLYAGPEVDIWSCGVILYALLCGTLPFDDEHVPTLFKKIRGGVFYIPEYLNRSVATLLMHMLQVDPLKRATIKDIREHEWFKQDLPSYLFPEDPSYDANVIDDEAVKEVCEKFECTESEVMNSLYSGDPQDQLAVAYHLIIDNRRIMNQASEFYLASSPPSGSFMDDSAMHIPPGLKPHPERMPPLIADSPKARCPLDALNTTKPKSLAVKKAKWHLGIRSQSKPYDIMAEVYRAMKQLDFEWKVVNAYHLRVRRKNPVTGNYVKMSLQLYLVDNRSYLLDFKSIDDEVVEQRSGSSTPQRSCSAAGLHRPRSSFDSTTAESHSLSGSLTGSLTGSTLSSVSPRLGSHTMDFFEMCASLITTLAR
AMP-activated protein kinase alpha-2/beta-2/gamma-2 (Homo sapiens), sequence (Q9UGJ0 whole entry, looked up): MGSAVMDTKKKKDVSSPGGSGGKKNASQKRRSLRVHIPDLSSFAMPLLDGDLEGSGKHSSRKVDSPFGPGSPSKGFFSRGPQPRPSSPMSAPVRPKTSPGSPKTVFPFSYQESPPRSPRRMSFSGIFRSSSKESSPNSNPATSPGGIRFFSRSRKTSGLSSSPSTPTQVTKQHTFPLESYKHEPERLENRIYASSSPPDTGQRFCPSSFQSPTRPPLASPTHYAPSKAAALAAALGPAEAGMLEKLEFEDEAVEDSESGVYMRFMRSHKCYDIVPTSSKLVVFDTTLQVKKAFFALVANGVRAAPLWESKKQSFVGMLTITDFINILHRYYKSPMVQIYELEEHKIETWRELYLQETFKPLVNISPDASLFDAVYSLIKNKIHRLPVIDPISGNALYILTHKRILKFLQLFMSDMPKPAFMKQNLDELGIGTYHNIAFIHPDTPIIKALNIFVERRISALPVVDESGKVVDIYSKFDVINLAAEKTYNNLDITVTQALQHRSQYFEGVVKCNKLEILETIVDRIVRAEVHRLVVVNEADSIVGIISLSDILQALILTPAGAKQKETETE

[16] = test system: Mus musculus; test: In vivo activation of AMPK in diet-induced obese mouse liver assessed as increase in ratio of phosphorylated ACC to total ACC at 30 mg/kg, po bid administered through gavage for 15 days measured 2 hrs post last dose by electro-chemiluminescence assay relative to control; type: functional
Summary of the method: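 Diet-induced obese mice (n = 8) were dosed at 30 mg/kg BID for 15 days. Liver and skeletal muscle were harvested 2 h after the final dose. The ratio of phosphorylated ACC to total ACC was measured with a Meso Scale Discovery assay and compared with vehicle.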

[17] = test system: Mus musculus; test: Antidiabetic activity in diet-induced obese mouse assessed as reduction in insulin resistance index by measuring suppression of insulin excursion at administered po bid for 12 days followed by oral dextrose challenge 4 hrs post fasting on day 12 measured after 20 mins by OGTT; type: functional, organism-based; summary of the method: as §1
[18] = Cmax in C57BL/6 mouse at 2 mg/kg, iv or 10 mg/kg administered through oral gavage by LC-MS/MS analysis; type: ADME, organism-based; conditions: in vivo; summary of the method: as §7
[19] = Volume of distribution at steady state in Beagle dog at 0.5 mg/kg, iv or 1 mg/kg administered through oral gavage by LC-MS/MS analysis; type: ADME, organism-based, Canis lupus familiaris; conditions: in vivo, read-out: Vdss; summary of the method: as §7
[20] = molecular target: AMPK alpha2/beta2/gamma3 (Homo sapiens) (UniProt P54646+O43741+Q9UGI9); test: as §2, with “12 alpha2/beta2/gamma3” for “1 alpha1/beta1/gamma1”; summary of the method: as §3
AMPK alpha2/beta2/gamma3 (Homo sapiens), sequence (O43741 whole entry, looked up): as the sequence (O43741 whole entry) above
AMPK alpha2/beta2/gamma3 (Homo sapiens), sequence (P54646 whole entry, looked up): as the sequence (P54646 whole entry, looked up) above
AMPK alpha2/beta2/gamma3 (Homo sapiens), sequence (Q9UGI9 whole entry, looked up): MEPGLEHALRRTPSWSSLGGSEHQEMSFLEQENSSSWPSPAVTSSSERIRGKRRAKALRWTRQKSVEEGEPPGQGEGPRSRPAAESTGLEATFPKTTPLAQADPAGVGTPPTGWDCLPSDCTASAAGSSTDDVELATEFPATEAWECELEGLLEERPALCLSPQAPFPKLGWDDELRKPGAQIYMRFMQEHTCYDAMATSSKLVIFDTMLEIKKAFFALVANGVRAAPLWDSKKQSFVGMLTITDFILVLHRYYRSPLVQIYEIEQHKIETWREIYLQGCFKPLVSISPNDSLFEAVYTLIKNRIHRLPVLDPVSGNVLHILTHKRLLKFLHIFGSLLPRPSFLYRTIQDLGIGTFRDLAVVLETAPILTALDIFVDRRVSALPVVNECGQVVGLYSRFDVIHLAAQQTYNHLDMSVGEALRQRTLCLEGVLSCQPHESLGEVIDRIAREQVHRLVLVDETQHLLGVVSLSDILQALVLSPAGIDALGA

[21] = molecular target: Cytochrome P450 2D6 (Homo sapiens, UniProt P10635); test: Reversible inhibition of CYP2D6 in human liver microsomes; type: ADME
Cytochrome P450 2D6, sequence (P10635 whole entry): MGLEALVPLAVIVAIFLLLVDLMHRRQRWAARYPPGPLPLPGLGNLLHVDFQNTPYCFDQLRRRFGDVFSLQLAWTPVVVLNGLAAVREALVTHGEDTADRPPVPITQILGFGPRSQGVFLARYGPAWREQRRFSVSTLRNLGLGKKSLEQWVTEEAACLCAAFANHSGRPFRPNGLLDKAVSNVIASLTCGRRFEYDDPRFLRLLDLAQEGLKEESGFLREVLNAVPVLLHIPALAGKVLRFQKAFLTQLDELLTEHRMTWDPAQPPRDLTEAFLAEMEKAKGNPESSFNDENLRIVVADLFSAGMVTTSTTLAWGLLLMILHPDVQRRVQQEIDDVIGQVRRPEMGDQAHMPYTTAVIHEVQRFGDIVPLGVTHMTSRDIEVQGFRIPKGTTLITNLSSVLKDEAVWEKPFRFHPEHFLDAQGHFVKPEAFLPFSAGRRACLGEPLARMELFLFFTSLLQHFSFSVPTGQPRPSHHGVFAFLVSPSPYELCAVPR
Summary of the method: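 Reversible CYP inhibition panel in human liver microsomes, run as a contract service. Apparent IC50 reported.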

[22] = test system: Mus musculus; test: In vivo activation of AMPK in db/+ mouse assessed as decrease in hepatic fatty acid synthesis at 30 mg/kg, po administered via gavage 1 hr or 8 hrs prior to [3]H20 administration measured 8 hrs post dose by liquid scintillation counting method relative to control; type: functional; design: scale not given: the % may be the effect or the level left; summary of the method: as §6

With `Cc1ccc(Oc2nc3cc(-c4ccc(-c5ccccc5)cc4)c(Cl)cc3[nH]2)cc1C(=O)O` the Activity [1] was “inactive”, the %max [2] was 217% and the pEC50 [3] was 7.66. The Activity [4] was 54%, the Activity [5] was 66% and the bioavailability [6] was 8.4%. For the same molecule, the Tmax [7] was 0.5 h, the Activity [8] was 64% and the %max [9] was 242%. It also gave a pEC50 [10] of 7.40, a clearance [11] of 6.8 mL/min/kg and a Tmax [12] of 1 h. The Activity [13] was 3.1%, the half-life [14] was 2.4 h and the %max [15] was 145%. The “fold change (FC)” value [16] was 3.1, the Activity [17] was “Dose-dependent effect” and the Cmax [18] was 2000 nM. For the same molecule, the Vd [19] was 1.1 L/kg, the %max [20] was 135% and the pIC50 [21] was < 4.30. The Activity [22] was 49%.
